From ChEMBL document CHEMBL2385003, “Oleuropein protects against dextran sodium sulfate-induced chronic colitis in mice” (J Nat Prod, 2013)
Activity calls are given as the source filed them. The rule behind the calls is not given here.

Key:
[1] = Antiproliferative activity against rat IEC-18 cells at 10 uM after 24 hrs by MTT assay; assay type: cell-based; conditions: iec-18, 24 h
[2] = Wound healing activity in rat IEC-18 cells assessed as reduction of cell migration at 10 uM after 24 hrs relative to control; assay type: functional; set-up: scale not given: the % may be the effect or the level left
Procedure, shortened: (§1)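 Confluent IEC-18 cells (from 2.5 × 10^5 cells/mL seeding) were moved to 0.5% FBS DMEM and scraped. They were then treated with test substance at 10 and 100 μM, or dexamethasone 10 μM. Migration was counted blind as cells crossing the wound border in a defined area from 0 to 24 h, using photomicrographs at 200×. n = 10.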

IEC-18 [3] = test: Inhibition of LPS-induced p38 MAPK phosphorylation in rat IEC-18 cells at 10 uM incubated for 1 hr prior to LPS challenge measured after 30 mins by Western blot analysis; assay type: cell-based
Procedure, shortened: (§2)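 IEC-18 rat intestinal epithelial cells were seeded at 2.5 × 10^5 cells/mL in DMEM (4.5 g/L glucose, 5% FBS) at 37 °C and 5% CO2. After 24 h the medium was switched to 0.5% FBS. Cells were pretreated with compound for 1 h, then stimulated with LPS 1 μg/mL: 30 min for phospho-p38 and 24 h for COX-2. Cytosolic protein (25 μg) was run on Western blots. Each result is the mean of at least three independent experiments.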

IEC-18 [4] = test: Inhibition of p38 MAPK-induced COX-2 expression in rat IEC-18 cells at 10 uM incubated for 1 hr prior to LPS challenge measured after 24 hrs by Western blot analysis; assay type: cell-based; procedure, shortened: as §2
[5] = Wound healing activity in rat IEC-18 cells assessed as induction of wound closure at 100 uM after 24 hrs relative to dexamethasone; assay type: functional; procedure, shortened: as §1
[6] = Wound healing activity in rat IEC-18 cells assessed as induction of wound closure at 10 uM after 24 hrs relative to dexamethasone; assay type: functional; procedure, shortened: as §1
[7] = Antiproliferative activity against rat IEC-18 cells at 10 to 100 uM after 24 hrs by MTT assay; assay type: cell-based; conditions: iec-18, 24 h
Procedure, shortened: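 IEC-18 rat epithelial cells (passages 18–22) were seeded at 2.5 × 10^5 cells/mL in DMEM (4.5 g/L glucose, 5% FBS). After 24 h the medium was switched to 0.5% FBS and test substance was added at 10 and 100 μM, with dexamethasone 10 μM as reference. Proliferation was read by MTT at 24 h. n = 10.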

IEC-18 [8] = test: Inhibition of LPS-induced p38 MAPK phosphorylation in rat IEC-18 cells at 100 uM incubated for 1 hr prior to LPS challenge measured after 30 mins by Western blot analysis; assay type: cell-based
Procedure, shortened: (§3)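 IEC-18 cells were seeded at 2.5 × 10^5 cells/mL in DMEM with 5% FBS; after 24 h the medium was switched to 0.5% FBS. Cells were pretreated 1 h with test substance at 100 μM (SB 203580 10 μM as reference), then given LPS 1 μg/mL. Phospho-p38 was read at 30 min and COX-2 at 24 h by Western blot (25 μg protein, 1:1000 antibodies, β-actin normalized). n = 6.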

IEC-18 [9] = test: Inhibition of p38 MAPK-induced COX-2 expression in rat IEC-18 cells at 100 uM incubated for 1 hr prior to LPS challenge measured after 24 hrs by Western blot analysis; assay type: cell-based; procedure, shortened: as §3
Mus musculus [10] = test: Antiinflammatory activity in C57BL/6 mouse DSS-induced chronic colitis model assessed as effect on NFkappaB pathway in colon at 500 mg/kg/day administered through diet for total of 4 weeks for alternative weeks with water measured after 56 days by Western blot analysis; assay type: functional, organism-based
Mus musculus [11] = test: (§4) Antiinflammatory activity in C57BL/6 mouse DSS-induced chronic colitis model assessed as downregulation of p38 MAPK phosphorylation in colon at 500 mg/kg/day administered through diet for 4 weeks measured after 56 days by Western blot analysis relative to DSS-treated mouse; assay type: functional
Mus musculus [12] = test: as §4, with “iNOS expression” for “p38 MAPK phosphorylation”, “for total of” for “for”, “weeks for alternative weeks with water” for “weeks”; assay type: functional
Mus musculus [13] = test: as §4, with “COX-2 expression” for “p38 MAPK phosphorylation”, “for total of” for “for”, “weeks for alternative weeks with water” for “weeks”; assay type: functional
Mus musculus [14] = test: (§5) Antiinflammatory activity in C57BL/6 mouse DSS-induced chronic colitis model assessed as induction of IL-10 production in colon at 500 mg/kg/day administered through diet for total of 4 weeks for alternative weeks with water measured after 56 days by ELISA relative to DSS-treated mouse; assay type: functional; conditions: C57BL/6, Colon
Procedure, shortened: (§6)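 Mice were female C57BL/6 on the chronic DSS schedule: 1% DSS in cycles 1–2, 2% in cycles 3–4, each cycle 7 days DSS then 7 days water. Diet carried 0.25% test substance for 56 days. Colon powder was suspended 20% w/v in PBS/0.1% NP-40, sonicated and spun at 20000g. IL-6, IL-1β and IL-10 were measured in supernatants by ELISA as pg/mL per mg protein. Mean ± SEM, n = 7.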

Mus musculus [15] = test: Antiinflammatory activity in C57BL/6 mouse DSS-induced chronic colitis model assessed as inhibition of IL-1beta production in colon at 500 mg/kg/day administered through diet for total of 4 weeks for alternative weeks with water measured after 56 days by ELISA relative to DSS-treated mouse; assay type: functional; conditions: C57BL/6, Colon; procedure, shortened: as §6
Mus musculus [16] = test: Antiinflammatory activity in C57BL/6 mouse DSS-induced chronic colitis model assessed as inhibition of IL-6 production in colon at 500 mg/kg/day administered through diet for total of 4 weeks for alternative weeks with water measured after 56 days by ELISA relative to DSS-treated mouse; assay type: functional; conditions: C57BL/6, Colon; procedure, shortened: as §6
Mus musculus [17] = test: as §5, with “decrease in eosinophil peroxidase activity measured reduction” for “induction”, “eosinophil accumulation” for “IL-10 production”, “spectrophotometric analysis” for “ELISA”; assay type: functional; set-up: scale not given: the % may be the effect or the level left
Procedure, shortened: (§7)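 Female C57BL/6 mice, 6−8 weeks, 18−20 g. Four DSS cycles in drinking water (1% in cycles 1–2, 2% in cycles 3–4; each 7 days DSS, then 7 days water). Diet held 0.25% test substance (about 500 mg/kg/day). Colons taken at day 56 and homogenized in 80 mM phosphate pH 5.4 with 0.5% HTAB. MPO read with TMB/H2O2, 37 °C 3 min, 630 nm. EPO read with o-phenylenediamine/H2O2, 2 min room temperature, 490 nm. NAG read with 4-nitrophenyl N-acetyl-β-D-glucosaminide, 37 °C 5 min, 405 nm. Mean ± SEM, n = 7.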

Mus musculus [18] = test: as §5, with “decrease in N-acetylglucosaminidase activity measured reduction” for “induction”, “macrophage accumulation” for “IL-10 production”, “spectrophotometric analysis” for “ELISA”; assay type: functional; set-up: scale not given: the % may be the effect or the level left; procedure, shortened: as §7
Mus musculus [19] = test: as §5, with “decrease in myeloperoxidase activity measured reduction” for “induction”, “neutrophil accumulation” for “IL-10 production”, “spectrophotometric analysis” for “ELISA”; assay type: functional; set-up: scale not given: the % may be the effect or the level left; procedure, shortened: as §7
Mus musculus [20] = test: Antiinflammatory activity in C57BL/6 mouse DSS-induced chronic colitis model assessed as reduction of stool consistency at 500 mg/kg/day administered through diet for total of 4 weeks for alternative weeks with water measured after 56 days; assay type: functional, organism-based
Procedure, shortened: (§8)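 Mice and schedule as in the chronic DSS model: four 7-day DSS cycles (1%, 1%, 2%, 2%), each followed by 7 days water, with a diet containing 0.25% test substance. At day 56, stool consistency (normal, loose, diarrhea) and gross rectal bleeding (visible fecal blood, anal examination) were scored within the DAI. n = 10.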

Mus musculus [21] = test: Antiinflammatory activity in C57BL/6 mouse DSS-induced chronic colitis model assessed as reduction of rectal bleeding at 500 mg/kg/day administered through diet for total of 4 weeks for alternative weeks with water measured after 56 days; assay type: functional, organism-based; procedure, shortened: as §8
Mus musculus [22] = test: Antiinflammatory activity in C57BL/6 mouse DSS-induced chronic colitis model assessed as reduction of edema at 500 mg/kg/day administered through diet for total of 4 weeks for alternative weeks with water measured after 56 days by hematoxylin-eosin staining; assay type: functional, organism-based
Mus musculus [23] = test: Antiinflammatory activity in C57BL/6 mouse DSS-induced chronic colitis model assessed as reduction of mucosal injury at 500 mg/kg/day administered through diet for total of 4 weeks for alternative weeks with water measured after 56 days by hematoxylin-eosin staining; assay type: functional, organism-based
Mus musculus [24] = test: Antiinflammatory activity in C57BL/6 mouse DSS-induced chronic colitis model assessed as leukocyte infiltration into mucosal tissue at 500 mg/kg/day administered through diet for total of 4 weeks for alternative weeks with water measured after 56 days by hematoxylin-eosin staining; assay type: functional, organism-based
Mus musculus [25] = test: Antiinflammatory activity in C57BL/6 mouse DSS-induced chronic colitis model assessed as reduction of colon weight to length ratio at 500 mg/kg/day administered through diet for total of 4 weeks for alternative weeks with water measured after 56 days; assay type: functional, organism-based
Procedure, shortened: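 Female C57BL/6 mice received four DSS cycles: 7 days DSS in drinking water (1%, then 2% in cycles 3–4) followed by 7 days water. Diet contained 0.25% test substance, about 500 mg/kg/day. At day 56, colons were removed, rinsed in cold PBS, blotted, weighed and measured to give weight/length (mg/cm). n = 10.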

Mus musculus [26] = test: Antiinflammatory activity in C57BL/6 mouse DSS-induced chronic colitis model assessed as prevention of body weight loss at 500 mg/kg/day administered through diet for total of 4 weeks for alternative weeks with water measured after 56 days; assay type: functional, organism-based
Mus musculus [27] = test: Antiinflammatory activity in C57BL/6 mouse DSS-induced chronic colitis model assessed as decrease in severity of progressive chronic injury at 500 mg/kg/day administered through diet for total of 4 weeks for alternative weeks with water measured after 56 days; assay type: functional, organism-based
Mus musculus [28] = test: Toxicity in C57BL/6 mouse assessed as effect on viability at 500 mg/kg/day administered through diet for total of 4 weeks for alternative weeks with water measured after 56 days; assay type: organism-based; conditions: in vivo, 1344 h
Mus musculus [29] = test: Antiinflammatory activity in C57BL/6 mouse DSS-induced chronic colitis model assessed as up regulation of annexin A1 mRNA expression in colon at 500 mg/kg/day administered through diet for total of 4 weeks for alternative weeks with water measured after 56 days by RT-PCR analysis relative to DSS-treated control; assay type: functional
Procedure, shortened: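 Female C57BL/6 mice (6−8 weeks, 18−20 g) got four cycles of 7 days DSS in drinking water (1% cycles 1–2, 2% cycles 3–4) then 7 days water, with diet at 0.25% test agent throughout. Colons were taken at day 56. cDNA from 500 ng RNA was amplified with annexin A1 primers (25 cycles: 94/60/72 °C, 1 min each) and run on 2% agarose gel.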

## C[C@@H]1C[C@H]2[C@@H]3CCC4=CC(=O)C=C[C@]4(C)[C@@]3(F)[C@@H](O)C[C@]2(C)[C@@]1(O)C(=O)CO [DEXAMETHASONE]
[1]
  Activity: Non-toxic
[2]
  Activity: 20%

## C[S+]([O-])c1ccc(-c2nc(-c3ccc(F)cc3)c(-c3ccncc3)[nH]2)cc1 (centres undefined)
IEC-18 [3]
  inhibition: Active
IEC-18 [4]
  inhibition: 70%

## C/C=C1/[C@H](O[C@@H]2O[C@H](CO)[C@@H](O)[C@H](O)[C@H]2O)OC=C(C(=O)OC)[C@H]1CC(=O)OCCc1ccc(O)c(O)c1 [OLEUROPEIN]
[5]
  Activity: 80%
[6]
  Activity: 57%
[7]
  Activity: Non-toxic
IEC-18 [8]
  inhibition: Active
IEC-18 [9]
  inhibition: 83%
Mus musculus [10]
  Activity: inactive
Mus musculus [11]
  Activity: <=65%
Mus musculus [12]
  Activity: 58%
Mus musculus [13]
  Activity: 68%
Mus musculus [14]
  induction in vivo at 500 mg/kg/day: 34%
Mus musculus [15]
  inhibition in vivo at 500 mg/kg/day: 25%
Mus musculus [16]
  inhibition in vivo at 500 mg/kg/day: 37%
Mus musculus [17]
  Activity: 46%
Mus musculus [18]
  Activity: 42%
Mus musculus [19]
  Activity: 36%
Mus musculus [20]
  Activity: Active
Mus musculus [21]
  Activity: Active
Mus musculus [22]
  Activity: Active
Mus musculus [23]
  Activity: Active
Mus musculus [24]
  Activity: Active
Mus musculus [25]
  Activity: Active
Mus musculus [26]
  Activity: Active
Mus musculus [27]
  Activity: Active
Mus musculus [28]
  Activity: Non-toxic
Mus musculus [29]
  fold change (FC): 46
